Assay outcomes (PubChem BioAssay)
S1P4 antag: S1P4 receptor antagonists, primary screen, cell-based | Sphingosine 1-phosphate receptor 4 (Homo sapiens), O95977 | S1P4-expressing cells, antagonist mode, reporter read-out | inhibition, % at 4.98 µM | 0.26% of 220,000 active; in the data active means inhibition above about 29%;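 further: 0% = wells stimulated with agonist and 100% = vehicle wells without agonist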
NPY-Y1 antag: NPY-Y1 receptor antagonists, primary screen, cell-based; HEK293-CNG Y1 cells, membrane potential fluorescence; NPY at EC95, then isoproterenol; inhibition, % at 3.6 µM; 1% of 200,000 active; AID 1040, 2008;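 active means inhibition above the campaign mean inhibition of all tested compounds plus 3 SD, cut at about 20% in these data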;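 further: 0% = DMSO wells given NPY plus isoproterenol and 100% = isoproterenol alone without NPY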
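Benchmarks – high control isoproterenol alone, low control NPY with isoproterenol · Material – HEK293 Y1/CNG channel cell line · Times – dye 3 h, compound 60 min room temperature, stimulation 45 min · Probe or stimulus – NPY (25 nM), isoproterenol (1 µM), Ro 20-1724 (25 µM) · Evaluation – % inhibition of NPY effect · Signal – fluorescence, membrane potential probe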
NPY1 pot ag: NPY-Y1 receptor potentiators or agonists, primary screen, cell-based; Neuropeptide Y receptor type 1 (Homo sapiens), P25929; NPY-Y1 expressing cells, potentiator/agonist activation; activation, % at 3.6 µM; 0.37% of 220,000 active; in the data active means activation above about 33%, passing the limit was not always enough;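 further: cells stimulated with NPY at EC10 then isoproterenol at EC100; 0% = low agonist plus stimulus and 100% = saturating agonist plus stimulus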
NPY-Y2 PAM-ag: NPY-Y2 potentiators or agonists, primary screen, cell-based. Neuropeptide Y receptor type 2 (Homo sapiens), P49146. cells expressing NPY-Y2, potentiator/agonist read-out. activation, % at 3.6 µM. 0.45% of 220,000 active. AID 1359, 2008; in the data active means activation above about 27%;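 further: cells stimulated with NPY near EC25 plus isoproterenol at EC100; 0% = vehicle plus submaximal agonist and 100% = vehicle plus saturating agonist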
Target sequence (P49146 whole entry, looked up): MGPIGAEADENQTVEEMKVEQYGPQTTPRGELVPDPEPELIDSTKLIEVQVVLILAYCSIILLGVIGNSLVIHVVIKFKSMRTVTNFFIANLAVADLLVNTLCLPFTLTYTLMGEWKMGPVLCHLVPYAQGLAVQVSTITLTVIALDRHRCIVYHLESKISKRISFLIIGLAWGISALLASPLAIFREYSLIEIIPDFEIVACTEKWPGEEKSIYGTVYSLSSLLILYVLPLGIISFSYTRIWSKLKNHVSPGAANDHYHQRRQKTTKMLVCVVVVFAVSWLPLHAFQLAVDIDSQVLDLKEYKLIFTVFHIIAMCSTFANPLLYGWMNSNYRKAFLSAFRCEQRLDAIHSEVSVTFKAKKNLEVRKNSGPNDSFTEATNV
S1P4 agonist: S1P4 receptor agonists, primary screen, cell-based. Sphingosine 1-phosphate receptor 4 (Homo sapiens), O95977. 0.35% of 220,000 active. S1P4-expressing cell line, agonist reporter assay. activation, % at 4.98 µM; in the data active means activation above about 11%;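 further: 0% = DMSO vehicle and 100% = reference agonist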
NPY Y2 blocker: NPY-Y2 receptor antagonists, primary screen, cell-based. AID 793, 2007. 0.99% of 140,000 active. NPY-Y2 expressing cells, antagonist mode. inhibition, % at 2.7 µM; in the data active means inhibition above about 17%;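 further: 0% = vehicle with agonist challenge and 100% = reference antagonist with challenge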
NPY-Y1 confirm: NPY-Y1 potentiators or agonists, confirmation, cell-based | shares compounds with NPY1 pot ag | cell-based NPY-Y1 potentiator/agonist assay | activation, % at 3.6 µM | 20% of 280 active | AID 1546, 2009; in the data active means activation above about 45%;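 further: cells challenged with NPY at its EC10 plus isoproterenol stimulus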
NPY-Y2 counter: NPY-Y2 potentiators or agonists, counter-screen for NPY-Y1 potentiator project, cell-based, fluorescence. HEK293-CNG cells, membrane-potential fluorescence (FLIPR), 1536-well. 20% of 280 active. activation, % at 3.6 µM. shares compounds with NPY1 pot ag; in the data active means activation above about 33%
NPY-Y1 agonist: NPY-Y1 direct agonists without NPY, confirmation, counter-screen for NPY-Y1 potentiator project, cell-based, fluorescence; shares compounds with NPY1 pot ag; HEK293 Y1-CNGC, membrane potential fluorescence, agonist mode; activation, % at 3.6 µM; 50% of 280 active;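 active means percent activation above the mean of DMSO-only control wells plus 3 SD of those wells, cut at about 18% in these data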;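 further: cells challenged with isoproterenol plus Ro 20-1724 with no NPY in test wells; Y1 agonism lowers isoproterenol-driven cAMP and reduces probe fluorescence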
NPY-Y2 ag: NPY-Y2 direct agonists without NPY, counter-screen for NPY-Y1 potentiator project, cell-based, fluorescence. shares compounds with NPY1 pot ag. HEK293 Y2-CNGC, membrane potential fluorescence, agonist mode. activation, % at 3.6 µM. 67% of 280 active;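 active means activation above the solvent-only control wells' mean plus 3 SD, cut at about 11% in these data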;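 further: 0% = DMSO with isoproterenol and 100% = 40 nM NPY maximal response; agonism lowers cAMP so well fluorescence drops in active wells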
CNGC counter: CNGC cAMP sensor activity inhibitors, counter-screen for NPY-Y1 potentiator/agonist project, cell-based, HEK293-CNG parental, membrane potential fluorescence, Y1 set | shares compounds with NPY1 pot ag | isoproterenol cAMP | inhibition, % at 3.6 µM | 42% of 280 active;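 active means inhibition above the mean of stimulated solvent-only control wells plus 3 SD, cut at about 22% in these data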;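 further: 0% = isoproterenol-stimulated DMSO wells and 100% = unstimulated DMSO wells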
* marks the source's active call; other numbers are inactive results. Shown are actives, neighbours in structure and some others; about 2.4% of the full set was active somewhere.

Results for O=C1CCC2S/C(=C/Nc3ccc(C(F)(F)F)cc3)C(=O)N12 (configuration not stated) ?
S1P4 antag: 2; NPY-Y1 antag: -4; NPY1 pot ag: 39*; NPY-Y2 PAM-ag: 18; S1P4 agonist: 3; NPY-Y1 confirm: 35; NPY-Y2 counter: 18; NPY-Y1 agonist: 22*; NPY-Y2 ag: 25*; CNGC counter: 30*

Results for CCOC(=O)N1CCN(C(=O)/C(=C/c2cccs2)NC(=O)c2cccs2)CC1 ?
S1P4 antag: 8; NPY-Y1 antag: -1; NPY1 pot ag: 43*; NPY-Y2 PAM-ag: 2; S1P4 agonist: 0; NPY-Y1 confirm: 3; NPY-Y2 counter: -1; NPY-Y1 agonist: -6; NPY-Y2 ag: -5; CNGC counter: -6

Results for Cn1c(=O)[nH]c(=O)c2c1nc(N1CCCCC1)n2CCSc1nc2ccccc2o1 ?
S1P4 antag: 3; NPY-Y1 antag: 1; NPY1 pot ag: 40*; NPY-Y2 PAM-ag: 7; S1P4 agonist: 1; NPY Y2 blocker: 0; NPY-Y1 confirm: -3; NPY-Y2 counter: 2; NPY-Y1 agonist: 1; NPY-Y2 ag: 9; CNGC counter: 3

Results for COc1cccc(CNn2cnnc2)c1OCc1ccc(F)cc1 ?
S1P4 antag: -11; NPY-Y1 antag: 1; NPY1 pot ag: 13; NPY-Y2 PAM-ag: -2; S1P4 agonist: -1; NPY Y2 blocker: 0

Results for Cc1c(O)c2cccnc2[nH]c1=O ?
S1P4 antag: -12; NPY-Y1 antag: 1; NPY1 pot ag: -8; NPY-Y2 PAM-ag: 4; S1P4 agonist: 0; NPY Y2 blocker: 3

What do the screens show for `Cc1ccc(N(NC(=O)C(O)(c2ccccc2)c2ccccc2)C(=O)CCl)cc1`?
S1P4 antag: -3; NPY-Y1 antag: 12; NPY1 pot ag: 14; NPY-Y2 PAM-ag: 9; S1P4 agonist: 0; NPY Y2 blocker: 11

Results for CCO[C@H]1OC(C(=O)Nc2ccccc2)=C[C@@H](c2ccc(C(F)(F)F)cc2)[C@@H]1CCCO ?
S1P4 antag: 6; NPY-Y1 antag: -3; NPY1 pot ag: 8; NPY-Y2 PAM-ag: 4; S1P4 agonist: -1

Results for N/C(=N\OC(=O)CC(c1ccccc1)c1ccccc1)c1cccnc1 ?
S1P4 antag: -3; NPY-Y1 antag: 6; NPY1 pot ag: 25; NPY-Y2 PAM-ag: 10; S1P4 agonist: 0

Results for COc1ccccc1NS(=O)(=O)c1cc(N/C(=N\S(=O)(=O)c2ccccc2)c2ccc(F)cc2)ccc1Cl ?
S1P4 antag: -17; NPY-Y1 antag: -13; NPY1 pot ag: 43*; NPY-Y2 PAM-ag: 28; S1P4 agonist: 0; NPY Y2 blocker: -5; NPY-Y1 confirm: 39; NPY-Y2 counter: 26; NPY-Y1 agonist: 25*; NPY-Y2 ag: 24*; CNGC counter: 43*

What do the screens show for `Cc1c(Nc2ccc(C=O)cc2)c(=O)n(-c2ccccc2)n1C`?
S1P4 antag: 8; NPY-Y1 antag: 6; NPY1 pot ag: -2; NPY-Y2 PAM-ag: 1; S1P4 agonist: -5

How did O=C(Nc1ccc(N2CCCCC2)c(Cl)c1)c1ccc(N2CCOCC2)c([N+](=O)[O-])c1 do in these assays?
S1P4 antag: -1; NPY-Y1 antag: -5; NPY1 pot ag: 42*; NPY-Y2 PAM-ag: 10; S1P4 agonist: -1; NPY Y2 blocker: 0; NPY-Y1 confirm: 48*; NPY-Y2 counter: 37*; NPY-Y1 agonist: 34*; NPY-Y2 ag: 40*; CNGC counter: 25*

Results for CN(C)Cc1c(O)ccc2oc(Cc3ccccc3)cc12 ?
S1P4 antag: 9; NPY-Y1 antag: 1; NPY1 pot ag: 53*; NPY-Y2 PAM-ag: 21; S1P4 agonist: 0; NPY Y2 blocker: 8; NPY-Y1 confirm: 16; NPY-Y2 counter: 18; NPY-Y1 agonist: 21*; NPY-Y2 ag: 26*; CNGC counter: -1

How did COC(=O)CSc1ccc(S(=O)(=O)N2CCCCCC2)cc1[N+](=O)[O-] do in these assays?
S1P4 antag: 7; NPY-Y1 antag: -12; NPY1 pot ag: 60*; NPY-Y2 PAM-ag: 0; S1P4 agonist: 1; NPY-Y1 confirm: 121*; NPY-Y2 counter: 100*; NPY-Y1 agonist: 108*; NPY-Y2 ag: 104*; CNGC counter: 99*

How did COc1ccc(OC)c(C(=O)Cn2c3[n+](c4ccc(C(F)(F)F)cc42)CCCCC3)c1 do in these assays?
S1P4 antag: -3; NPY-Y1 antag: 5; NPY1 pot ag: 21; NPY-Y2 PAM-ag: 12; S1P4 agonist: -1

How did O=C(c1ccc2c3c(cccc13)CC2)C1CCCN(Cc2ccncc2)C1 (configuration not stated) do in these assays?
S1P4 antag: -14; NPY-Y1 antag: 1; NPY1 pot ag: 77*; NPY-Y2 PAM-ag: 2; S1P4 agonist: 1; NPY-Y1 confirm: -27; NPY-Y2 counter: -4; NPY-Y1 agonist: -33; NPY-Y2 ag: -7; CNGC counter: -7

What do the screens show for `O=C(NCC(=O)N(Cc1cccs1)C(C(=O)NC1CCCCC1)c1ccco1)c1ccco1` (configuration not stated)?
S1P4 antag: -13; NPY-Y1 antag: 3; NPY1 pot ag: 2; NPY-Y2 PAM-ag: -17; S1P4 agonist: -3; NPY Y2 blocker: 1

What do the screens show for `COC(=O)CNC(=O)CN1C(=O)N(c2cccc(Cl)c2)C(N(O)C(=O)Nc2cccc(Cl)c2)C1(C)C` (configuration not stated)?
S1P4 antag: 2; NPY-Y1 antag: -9; NPY1 pot ag: 49*; NPY-Y2 PAM-ag: 10; S1P4 agonist: -2; NPY Y2 blocker: -4; NPY-Y1 confirm: 46*; NPY-Y2 counter: 29; NPY-Y1 agonist: 32*; NPY-Y2 ag: 31*; CNGC counter: 32*
